In ChEMBL document CHEMBL1126768, “A mechanism-based inactivation study of neutral endopeptidase 24.11” (J Med Chem, 1993):

B1: Neprilysin (Homo sapiens), P08473 (protein)
chain: MGKSESQMDITDINTPKPKKKQRWTPLEISLSVLVLLLTIIAVTMIALYATYDDGICKSSDCIKSAARLIQNMDATTEPCTDFFKYACGGWLKRNVIPETSSRYGNFDILRDELEVVLKDVLQEPKTEDIVAVQKAKALYRSCINESAIDSRGGEPLLKLLPDIYGWPVATENWEQKYGASWTAEKAIAQLNSKYGKKVLINLFVGTDDKNSVNHVIHIDQPRLGLPSRDYYECTGIYKEACTAYVDFMISVARLIRQEERLPIDENQLALEMNKVMELEKEIANATAKPEDRNDPMLLYNKMTLAQIQNNFSLEINGKPFSWLNFTNEIMSTVNISITNEEDVVVYAPEYLTKLKPILTKYSARDLQNLMSWRFIMDLVSSLSRTYKESRNAFRKALYGTTSETATWRRCANYVNGNMENAVGRLYVEAAFAGESKHVVEDLIAQIREVFIQTLDDLTWMDAETKKRAEEKALAIKERIGYPDDIVSNDNKLNNEYLELNYKEDEYFENIIQNLKFSQSKQLKKLREKVDKDEWISGAAVVNAFYSSGRNQIVFPAGILQPPFFSAQQSNSLNYGGIGMVIGHEITHGFDDNGRNFNKDGDLVDWWTQQSASNFKEQSQCMVYQYGNFSWDLAGGQHLNGINTLGENIADNGGLGQAYRAYQNYIKKNGEEKLLPGLDLNHKQLFFLNFAQVWCGTYRPEYAVNSIKTDVHSPGNFRIIGTLQNSAEFSEAFHCRKNSYMNPEKKCRVW
B2: Angiotensin-converting enzyme (Rattus norvegicus), P47820 (protein)
chain: MGAASGQRGRWPLSPPLLMLSLLLLLLLPPSPAPALDPGLQPGNFSADEAGAQLFADSYNSSAEVVMFQSTAASWAHDTNITEENARLQEEAALINQEFAEVWGKKAKELYESIWQNFTDQKLRRIIGSVQTLGPANLPLTQRLQYNSLLSNMSRIYSTGKVCFPNKTATCWSLDPELTNILASSRNYAKVLFAWEGWHDAVGIPLRPLYQDFTALSNEAYRQDGFSDTGAYWRSWYESPSFEESLEHLYHQVEPLYLNLHAFVRRALHRRYGDKYINLRGPIPAHLLGDMWAQSWENIYDMVVPFPDKPNLDVTSTMVQKGWNATHMFRVAEEFFTSLGLSPMPPEFWAESMLEKPADGREVVCHASAWDFYNRKDFRIKQCTRVTMDQLSTVHHEMGHVQYYLQYKDLHVSLRRGANPGFHEAIGDVLALSVSTPAHLHKIGLLDRVANDIESDINYLLKMALEKIAFLPFGYLVDQWRWGVFSGRTPPSRYNYDWWYLRTKYQGICPPVARNETHFDAGAKFHIPSVTPYIRYFVSFVLQFQFHQALCKEAGHQGPLHQCDIYQSTKAGAKLQQVLQAGCSRPWQEVLKDLVGSDALDASALMEYFQPVSQWLQEQNQRNGEVLGWPEYQWRPPLPDNYPEGIDLETDEAKANRFVEEYDRTAKVLWNEYAEANWHYNTNITIEGSKILLQKNKEVSNHTLKYGTWAKTFDVSNFQNSTIKRIIKKVQNVDRAVLPPNELEEYNQILLDMETTYSVANVCYTNGTCLSLEPDLTNIMATSRKYEELLWVWKSWRDKVGRAILPFFPKYVDFSNKIAKLNGYSDAGDSWRSSYESDDLEQDLEKLYQELQPLYLNLHAYVRRSLHRHYGSEYINLDGPIPAHLLGNMWAQTWSNIYDLVAPFPSAPSIDATEAMIKQGWTPRRIFKEADNFFTSLGLLPVPPEFWNKSMLEKPTDGREVVCHASAWDFYNGKDFRIKQCTSVNMEELVIAHHEMGHIQYFMQYKDLPVTFREGANPGFHEAIGDVLALSVSTPKHLHSLNLLSSEGSGYEHDINFLMKMALDKIAFIPFSYLIDQWRWRVFDGSITKENYNQEWWSLRLKYQGLCPPVPRSQGDFDPGSKFHVPANVPYIRYFISFIIQFQFHEALCRAAGHTGPLYKCDIYQSKEAGKLLADAMKLGYSKQWPEAMKIITGQPNMSASAIMNYFKPLTEWLVTENRRHGETLGWPEYTWTPNTARAEGSLPESSRVNFLGMYLEPQQARVGQWVLLFLGVALLVATVGLAHRLYNIHNHHSLRRPHRGPQFGSEVELRHS

Columns and labels:
[1] = substrate: N#CCC(=O)NC(Cc1ccccc1)C(=O)NC(Cc1ccccc1)C(=O)O; test: Michaelis-Menten constant determined for Neutral endopeptidase (NEP)
In short: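 Recombinant human NEP from CHO cells (>99% pure), 0.5 μM in 50 mM HEPES pH 7.4 with 10% p-dioxane, incubated at 25 °C with inactivator at 0.5–7.5 μM final. Aliquots diluted 1:100 into DAGNPG assay solution (50 mM Tris pH 7.4, 37 °C), fluorescence read at ex 342/em 562 nm. Pseudo-first-order kobs plotted double-reciprocally against inactivator concentration to give kinact and Km.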

[2] = substrate: N#CCC(=O)CC(Cc1ccccc1)C(=O)NC(Cc1ccccc1)C(=O)O
[3] = substrate: N#CCC(=O)NC(Cc1ccccc1)C(=O)NC(Cc1ccccc1)C(=O)O; test: Michaelis-Menten constant determined for Angiotensin I converting enzyme

| Protein | Km [1] [mM] | Km [2] [mM] | Km [3] [mM] |
| --- | --- | --- | --- |
| B1 | 2.38 | 5.1 |  |
| B2 |  |  | 10.5 |
